From ChEMBL document CHEMBL4699497, “Synthesis of indole-tethered [1,3,4]thiadiazolo and [1,3,4]oxadiazolo[3,2-a]pyrimidin-5-one hybrids as anti-pancreatic cancer agents” (Bioorg Med Chem Lett, 2020)

Tested on: PANC-1
Test: Cytotoxicity against human PANC1 cells assessed as reduction in cell viability measured after 48 hrs by MTS assay
Format: functional, cell-based
Conditions: for IC50: PANC-1, 48 h
In short: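 Human PANC-1 pancreatic cancer cells exposed to a range of doses of each compound for 48 h. Surviving cells quantified by MTS viability read-out, and IC50 derived from the dose-response curves.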

SMILES	IC50	inhibition
Cc1cc2ccccc2n1-c1cnc2sc(-c3ccccc3)nn2c1=O	> 100 µM	
Cc1cc2ccccc2n1-c1cnc2sc(-c3cccc(Br)c3)nn2c1=O	> 100 µM	
Nc1ccn([C@@H]2O[C@H](CO)[C@@H](O)C2(F)F)c(=O)n1 [GEMCITABINE]	> 500 µM	
Cc1cc2ccccc2n1-c1cnc2sc(-c3ccccc3Cl)nn2c1=O	> 100 µM	
O=c1c(-n2ccc3ccccc32)cnc2sc(-c3ccccc3)nn12	> 100 µM	
Cc1cc2ccccc2n1-c1cnc2sc(-c3ccc(Br)cc3)nn2c1=O	> 100 µM	
O=c1c(-n2ccc3ccccc32)cnc2sc(-c3ccccc3Cl)nn12	> 100 µM	
Cc1cc2ccccc2n1-c1cnc2oc(-c3ccc(Cl)cc3)nn2c1=O	40 µM	Dose-dependent effect
O=c1c(-n2ccc3ccccc32)cnc2sc(-c3cccc(Br)c3)nn12	> 100 µM	
O=c1c(-n2ccc3ccccc32)cnc2sc(-c3cccc(Cl)c3)nn12	> 100 µM	
O=c1c(-n2ccc3ccccc32)cnc2sc(-c3ccc(Cl)cc3)nn12	> 100 µM	
O=c1c(-n2ccc3ccccc32)cnc2oc(-c3ccccc3)nn12	21.1 µM	Dose-dependent effect
O=c1c(-n2ccc3ccccc32)cnc2oc(-c3ccccc3Cl)nn12	7.7 µM	Dose-dependent effect
O=c1c(-n2ccc3ccccc32)cnc2sc(-c3ccc(Br)cc3)nn12	> 100 µM	
O=c1c(-n2ccc3ccccc32)cnc2oc(-c3ccc(Br)cc3)nn12	90.5 µM	Dose-dependent effect
O=c1c(-n2ccc3ccccc32)cnc2oc(-c3ccc(Cl)cc3)nn12	94.9 µM	Dose-dependent effect
